Assays:
[1] = target: Phosphatidylinositol 4,5-bisphosphate 3-kinase catalytic subunit alpha isoform (Bos taurus, UniProt P32871); experiment: Inhibition of GST-tagged bovine p110-alpha expressed in SF9/Baculovirus system by SPA
MCF7 [2] = experiment: Inhibition of serum-induced proliferation of human adriamycin-resistant MCF7 cells; format: functional, cell-based
A-375 = experiment: Inhibition of serum-induced proliferation of human A375 cells; format: functional, cell-based
How it was run: (§1)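 Cells were grown in DMEM with 10% FBS and penicillin/streptomycin and seeded at 1 × 10⁴ per well onto pre-spotted compound. After 46 h, Alamar blue was added. Fluorescence (ex 544/em 590 nm) was read 2 h later.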

MCF7 [3] = experiment: Inhibition of serum-induced proliferation of human MCF7 cells; format: functional, cell-based
HeLa [4] = experiment: Inhibition of serum-induced proliferation of human HeLa cells; format: functional, cell-based; how it was run: as §1
A549 = experiment: Inhibition of serum-induced proliferation of human A549 cells; format: functional, cell-based; how it was run: as §1
HeLa [5] = experiment: Suppression of tumor growth in human HeLa cell xenografted BALB/c nude mouse at 50 mg/kg/day, ip after 2 weeks; format: functional; conditions: route intraperitoneal
How it was run: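 Female Balb/c-nu/nu mice, five per group, received 5 × 10⁶ HeLa cells subcutaneously in the hind quarters. Once tumors reached about 100 mm³, the compound was given i.p. at 50 mg/kg daily for 2 weeks. Tumor growth was compared with vehicle, and body weight was monitored.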

[6] = target: Phosphatidylinositol 4,5-bisphosphate 3-kinase catalytic subunit gamma isoform (Homo sapiens, UniProt P48736); experiment: Inhibition of His-tagged human p110gamma expressed in SF9/Baculovirus system by SPA
Chain of Phosphatidylinositol 4,5-bisphosphate 3-kinase catalytic subunit gamma isoform (P48736 whole entry, the tested form may be a part, canonical isoform): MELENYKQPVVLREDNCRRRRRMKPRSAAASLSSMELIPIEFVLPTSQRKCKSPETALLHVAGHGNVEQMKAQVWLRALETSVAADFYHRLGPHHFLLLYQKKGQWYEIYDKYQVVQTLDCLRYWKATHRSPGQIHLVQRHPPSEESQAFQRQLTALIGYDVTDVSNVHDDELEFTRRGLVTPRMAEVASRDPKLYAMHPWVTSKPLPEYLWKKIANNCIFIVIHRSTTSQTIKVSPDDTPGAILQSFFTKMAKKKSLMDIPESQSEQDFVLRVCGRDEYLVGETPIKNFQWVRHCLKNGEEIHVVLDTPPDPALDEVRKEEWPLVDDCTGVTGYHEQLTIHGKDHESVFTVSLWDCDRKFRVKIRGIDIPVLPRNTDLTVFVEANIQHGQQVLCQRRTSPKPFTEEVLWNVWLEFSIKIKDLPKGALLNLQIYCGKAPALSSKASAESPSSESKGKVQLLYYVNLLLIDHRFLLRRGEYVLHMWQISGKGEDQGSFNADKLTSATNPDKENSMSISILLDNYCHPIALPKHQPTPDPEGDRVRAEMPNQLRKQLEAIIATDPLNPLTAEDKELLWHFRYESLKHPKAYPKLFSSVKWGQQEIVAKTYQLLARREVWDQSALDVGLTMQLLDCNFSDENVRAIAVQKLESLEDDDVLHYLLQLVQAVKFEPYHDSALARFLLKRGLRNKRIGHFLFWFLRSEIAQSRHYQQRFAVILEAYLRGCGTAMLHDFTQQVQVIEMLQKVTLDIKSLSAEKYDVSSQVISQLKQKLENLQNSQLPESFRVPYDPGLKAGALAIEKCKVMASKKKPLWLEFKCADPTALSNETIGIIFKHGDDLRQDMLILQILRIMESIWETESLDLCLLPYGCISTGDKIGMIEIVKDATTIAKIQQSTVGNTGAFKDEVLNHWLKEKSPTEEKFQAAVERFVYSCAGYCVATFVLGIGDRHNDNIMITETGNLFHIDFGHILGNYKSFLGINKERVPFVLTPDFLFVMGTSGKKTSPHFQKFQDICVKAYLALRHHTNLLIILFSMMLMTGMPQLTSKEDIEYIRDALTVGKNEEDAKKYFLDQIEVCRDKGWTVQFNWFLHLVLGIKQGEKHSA

[7] = target: Phosphatidylinositol 4-phosphate 3-kinase C2 domain-containing subunit beta (Homo sapiens, UniProt O00750); experiment: Inhibition of glu-tagged PI3K C2-beta expressed in SF9/Baculovirus system by SPA
Chain of Phosphatidylinositol 4-phosphate 3-kinase C2 domain-containing subunit beta (O00750 whole entry, the tested form may be a part): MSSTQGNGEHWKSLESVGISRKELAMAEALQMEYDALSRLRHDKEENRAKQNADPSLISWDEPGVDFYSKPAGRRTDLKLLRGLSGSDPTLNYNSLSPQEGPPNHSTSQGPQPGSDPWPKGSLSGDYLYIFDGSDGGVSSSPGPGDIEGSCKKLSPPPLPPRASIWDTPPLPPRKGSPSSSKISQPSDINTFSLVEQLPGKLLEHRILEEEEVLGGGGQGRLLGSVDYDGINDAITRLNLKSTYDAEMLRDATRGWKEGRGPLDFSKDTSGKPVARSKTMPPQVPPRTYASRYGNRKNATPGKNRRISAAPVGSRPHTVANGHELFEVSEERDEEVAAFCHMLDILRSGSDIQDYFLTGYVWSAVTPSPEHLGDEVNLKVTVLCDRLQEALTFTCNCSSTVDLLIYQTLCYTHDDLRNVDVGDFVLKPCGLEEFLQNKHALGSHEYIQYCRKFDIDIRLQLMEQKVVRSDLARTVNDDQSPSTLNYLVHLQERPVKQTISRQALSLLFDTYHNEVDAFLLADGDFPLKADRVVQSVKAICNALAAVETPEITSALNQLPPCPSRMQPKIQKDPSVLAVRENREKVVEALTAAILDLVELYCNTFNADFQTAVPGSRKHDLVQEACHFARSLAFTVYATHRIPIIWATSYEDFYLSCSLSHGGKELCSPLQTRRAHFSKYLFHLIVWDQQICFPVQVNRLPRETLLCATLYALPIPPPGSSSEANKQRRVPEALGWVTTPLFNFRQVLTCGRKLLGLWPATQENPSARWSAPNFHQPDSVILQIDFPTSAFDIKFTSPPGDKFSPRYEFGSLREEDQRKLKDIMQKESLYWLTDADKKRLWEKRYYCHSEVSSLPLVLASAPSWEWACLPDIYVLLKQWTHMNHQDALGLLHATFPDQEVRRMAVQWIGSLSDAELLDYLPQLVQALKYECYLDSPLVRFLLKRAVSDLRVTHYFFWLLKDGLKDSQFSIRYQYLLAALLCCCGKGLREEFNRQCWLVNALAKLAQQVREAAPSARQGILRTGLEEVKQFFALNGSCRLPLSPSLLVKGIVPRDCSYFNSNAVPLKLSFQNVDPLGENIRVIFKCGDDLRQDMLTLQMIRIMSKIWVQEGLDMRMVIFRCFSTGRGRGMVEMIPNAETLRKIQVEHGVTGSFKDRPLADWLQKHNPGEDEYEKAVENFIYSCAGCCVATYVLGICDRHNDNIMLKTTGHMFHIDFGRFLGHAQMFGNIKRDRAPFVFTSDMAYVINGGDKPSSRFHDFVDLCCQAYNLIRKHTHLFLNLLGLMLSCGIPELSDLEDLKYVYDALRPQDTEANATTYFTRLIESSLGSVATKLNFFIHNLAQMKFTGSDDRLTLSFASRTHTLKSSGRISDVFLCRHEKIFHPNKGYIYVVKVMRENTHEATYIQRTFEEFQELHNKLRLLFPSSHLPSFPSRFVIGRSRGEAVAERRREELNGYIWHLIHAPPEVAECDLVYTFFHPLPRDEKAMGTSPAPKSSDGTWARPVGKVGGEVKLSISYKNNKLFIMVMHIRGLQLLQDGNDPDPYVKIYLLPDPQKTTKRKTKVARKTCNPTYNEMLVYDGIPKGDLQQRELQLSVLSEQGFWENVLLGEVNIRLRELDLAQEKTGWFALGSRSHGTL

Chain of Phosphatidylinositol 4,5-bisphosphate 3-kinase catalytic subunit alpha isoform (P32871 whole entry, canonical isoform): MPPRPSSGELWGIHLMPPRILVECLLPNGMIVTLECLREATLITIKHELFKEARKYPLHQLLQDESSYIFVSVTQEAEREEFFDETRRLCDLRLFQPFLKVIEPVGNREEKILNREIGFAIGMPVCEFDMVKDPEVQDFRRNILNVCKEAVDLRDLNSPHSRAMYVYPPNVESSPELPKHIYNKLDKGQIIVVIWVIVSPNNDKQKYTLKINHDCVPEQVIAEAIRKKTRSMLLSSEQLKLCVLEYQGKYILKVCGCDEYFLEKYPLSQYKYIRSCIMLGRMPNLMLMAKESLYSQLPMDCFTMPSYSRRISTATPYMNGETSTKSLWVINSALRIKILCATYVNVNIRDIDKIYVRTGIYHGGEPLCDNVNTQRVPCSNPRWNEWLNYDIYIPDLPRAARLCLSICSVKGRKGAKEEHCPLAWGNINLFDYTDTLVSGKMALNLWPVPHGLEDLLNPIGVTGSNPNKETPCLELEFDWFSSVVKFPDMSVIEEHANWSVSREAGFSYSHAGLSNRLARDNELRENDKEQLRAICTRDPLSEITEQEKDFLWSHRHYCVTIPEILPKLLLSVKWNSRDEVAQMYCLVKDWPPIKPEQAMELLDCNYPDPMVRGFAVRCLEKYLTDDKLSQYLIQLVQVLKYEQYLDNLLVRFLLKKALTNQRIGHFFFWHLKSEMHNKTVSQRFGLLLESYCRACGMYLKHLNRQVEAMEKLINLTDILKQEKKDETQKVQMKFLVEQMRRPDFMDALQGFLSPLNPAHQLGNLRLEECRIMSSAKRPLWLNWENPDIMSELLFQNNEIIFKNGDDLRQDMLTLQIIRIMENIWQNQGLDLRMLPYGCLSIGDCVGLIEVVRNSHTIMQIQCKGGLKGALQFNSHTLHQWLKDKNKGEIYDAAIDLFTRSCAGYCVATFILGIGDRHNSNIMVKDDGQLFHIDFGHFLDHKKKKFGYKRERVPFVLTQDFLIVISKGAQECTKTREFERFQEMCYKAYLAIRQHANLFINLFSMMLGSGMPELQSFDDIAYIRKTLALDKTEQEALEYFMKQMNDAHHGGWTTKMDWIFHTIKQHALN

Row | SMILES | IC50 [1] [nM] | IC50 (A-375) [nM] | other results
1 | C/C(=N\NS(=O)(=O)c1cc([N+](=O)[O-])ccc1C)c1c(C)nc2ccc(Br)cn12 | 400 | – | –
2 | Cc1ccc([N+](=O)[O-])cc1S(=O)(=O)N(C)/N=C/c1cnc2ccc(Br)cn12.Cl | – | 58 | IC50 (MCF7 [2]): 39 nM; IC50 (MCF7 [3]): 19 nM; IC50 (HeLa [4]): 51 nM; IC50 (A549): 69 nM; Activity (HeLa [5]): 62%; IC50 [6]: 40 nM; IC50 [7]: 100 nM
3 | Cc1ccc2ncc(/C=N/N(C)S(=O)(=O)c3cc([N+](=O)[O-])ccc3C)n2c1 | 6 | 120 | –
4 | Cc1ccc([N+](=O)[O-])cc1S(=O)(=O)N(C)/N=C/c1cnc2ccc(C#N)cn12 | 0.26 | 33 | –
5 | O=c1cc(N2CCOCC2)oc2c(-c3ccccc3)cccc12 [LY-294002] | – | 8400 | –
6 | Cc1ccc([N+](=O)[O-])cc1S(=O)(=O)N/N=C/c1cnc2ccc(Br)cn12 | 21 | 9000 | –
7 | C/C(=N\NS(=O)(=O)c1cc([N+](=O)[O-])ccc1C)c1cnc2ccc(Br)cn12 | 17 | 12000 | –
8 | Cc1ccc([N+](=O)[O-])cc1S(=O)(=O)N(C)/N=C/c1cnc2ccc(F)cn12 | 5.3 | 180 | –
9 | C/C(=N\N(C)S(=O)(=O)c1cc([N+](=O)[O-])ccc1C)c1c(C)nc2ccc(Br)cn12 | 170 | – | –
10 | Cc1ccc([N+](=O)[O-])cc1S(=O)(=O)n1ccc(-c2c(C)nc3ccc(Br)cn23)n1 | – | 730 | –
11 | Cc1ccc([N+](=O)[O-])cc1S(=O)(=O)N(C)/N=C/c1cnc2ccc(Cl)cn12 | 0.77 | 56 | –
12 | Cc1ccc([N+](=O)[O-])cc1S(=O)(=O)N(C)/N=C/c1cnc2ccc(C(F)(F)F)cn12 | 14 | 90 | –
13 | CCOC(=O)c1ccc2ncc(/C=N/N(C)S(=O)(=O)c3cc([N+](=O)[O-])ccc3C)n2c1 | 340 | 9350 | –
14 | C/C(=N\N(C)S(=O)(=O)c1cc([N+](=O)[O-])ccc1C)c1cnc2ccc(Br)cn12 | 81 | 20000 | –
15 | Cc1nc2ccccn2c1-c1ccn(S(=O)(=O)c2ccc(F)cc2)n1 | – | 23000 | –
16 | Cc1ccc([N+](=O)[O-])cc1S(=O)(=O)N(C)/N=C/c1cnc2ccc(C(N)=O)cn12 | 780 | 8960 | –
